Compound activity from PubChem BioAssay.
Sampled rows, rich in hits. Any-hit rate of the full collection: about 5.4%.
HePTP inhibitor: blocks human HePTP tyrosine phosphatase | AID 521 | P35236 | actives 0.64% (n = 110,000) | recombinant HePTP phosphatase activity, OD absorbance | inhibition, % at 20 µM; in the data active means inhibition above about 50%;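 further: plate controls were vehicle for no effect and reference inhibitor for full effect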
PLAP act: activates human placental alkaline phosphatase. purified PLAP enzyme, luminescent substrate read-out; stronger effect = higher value. activation fold at 20 µM. actives 1.2% (n = 96,000); in the data active means activation fold above about 2
Target sequence (P05187 whole entry, looked up): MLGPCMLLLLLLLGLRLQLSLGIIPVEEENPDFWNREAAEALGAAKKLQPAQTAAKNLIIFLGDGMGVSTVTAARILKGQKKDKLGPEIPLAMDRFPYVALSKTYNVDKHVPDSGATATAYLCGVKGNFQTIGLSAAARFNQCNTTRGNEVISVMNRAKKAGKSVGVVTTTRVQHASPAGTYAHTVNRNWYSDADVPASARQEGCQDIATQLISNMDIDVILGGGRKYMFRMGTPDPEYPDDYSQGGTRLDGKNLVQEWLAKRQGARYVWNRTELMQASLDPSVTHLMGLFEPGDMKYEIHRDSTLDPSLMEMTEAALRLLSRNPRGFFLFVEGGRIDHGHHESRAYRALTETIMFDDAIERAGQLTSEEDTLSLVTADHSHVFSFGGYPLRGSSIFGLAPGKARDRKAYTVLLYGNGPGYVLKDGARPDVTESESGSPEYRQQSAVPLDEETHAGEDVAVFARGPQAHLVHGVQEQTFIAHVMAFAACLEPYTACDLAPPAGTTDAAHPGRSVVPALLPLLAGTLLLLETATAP
Ecoli WT expand: growth inhibitors of E. coli BW25113 wild type | OD600 absorbance | growth inhibition, % at 100 µM | actives 0.15% (n = 98,000) | AID 710;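 active means growth inhibition above about 50% at one test dose, limit read from the data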;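 further: growth measured after 20 h incubation at 37 °C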
PostGolgi ctrl: growth of the yeast control strain, post-Golgi counter-screen | efflux-deficient yeast background strain, growth absorbance A615, 16 h | inhibition, % at 10 µM | actives 5% (n = 98,000) | AID 738
PostGolgi yeast: growth inhibition of a yeast mutant, post-Golgi transport screen; post-Golgi transport phenotypic cell assay; actives 0.9% (n = 98,000); inhibition, % at 10 µM;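 further: yeast cells grown in 1536-well plates; yeast grown about 18 h at 30C before absorbance read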
Ecoli tolC: growth inhibitors of E. coli BW25113 tolC mutant | actives 2.2% (n = 65,000) | OD615 | AID 573 | growth inhibition, % at 10 µM (by protocol);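 active means growth inhibition at or above a cutoff equal to the mean over every tested compound plus 3 SD, cut at about 60% in these data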;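 further: growth measured after 20 h incubation at 37 °C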
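Test system: tolC-deleted E. coli BW25113; medium: LB with kanamycin 50 µg/mL; compound: single-point testing at 10 µM; incubation: 20 h compound exposure of bacteria at 37 °C; signal: OD at 615 nm; evaluation: growth inhibition in percent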
* = called active by the depositor. Unless noted, no stated cut-off is given here; in the data, active means inhibition above about 30%; inactive means the rest.

`COc1cccc(NC(=O)c2c(-c3c(Cl)cccc3Cl)noc2C)c1` gave HePTP inhibitor -20.
For COc1ccccc1NC(=O)COc1cc(C)nc(C(C)C)n1 the results were PLAP act 0.9, Ecoli WT expand -11, PostGolgi ctrl 38* and PostGolgi yeast 10.
`CC1=C(C(=O)Nc2ccccc2)C(c2ccccc2)n2c(s/c(=C/c3ccc(F)cc3)c2=O)=N1` (stereo not given) gave HePTP inhibitor 4.
Cc1c(Cl)cccc1NC(=O)C(=O)NCCO was read as HePTP inhibitor -3.
CCc1ccc(/C=C(/C#N)c2nc(-c3ccc(Br)cc3)cs2)cc1 was read as HePTP inhibitor 10.
For CCn1c(C)nc2cc(C(=O)n3cc(C(=O)c4cc(F)ccc4O)cn3)ccc21 the results were HePTP inhibitor 6, PLAP act 2.1* and Ecoli tolC -2.
Cc1cccc(N=Nc2c(N)n[nH]c2-c2ccc(Cl)cc2)c1 was read as PLAP act 1, Ecoli WT expand -12, PostGolgi ctrl 34* and PostGolgi yeast 5.
CCOC(=O)c1cnc(Sc2ccc([N+](=O)[O-])cc2[N+](=O)[O-])nc1N was read as HePTP inhibitor 10.
For COc1cc(SC#N)ccc1N=Cc1c(C)[nH]n(-c2ccc(Cl)cc2)c1=O the results were PLAP act 1.2, Ecoli WT expand -7, PostGolgi ctrl 32* and PostGolgi yeast 10.
For O=C1CCCC2=C1C(c1ccc(F)cc1)C1=C(CCCC1=O)O2 the results were HePTP inhibitor 8.
`Cc1nnc2n(Cc3ccccc3)c(=O)c3c4c(sc3n12)COC(C(C)C)C4` (stereo not given) gave HePTP inhibitor -13, PLAP act 1.2, Ecoli WT expand -6, PostGolgi ctrl 71*, PostGolgi yeast 3 and Ecoli tolC 1.
Cc1ccc(N=C(NO)c2nonc2N)cc1 was read as PLAP act 1.3, Ecoli WT expand 9, PostGolgi ctrl 41* and PostGolgi yeast -3.
Screening CCCS(=O)(=O)N1CCCC(C(=O)NCCCN(C)Cc2ccccc2)C1 (stereo not given) returned HePTP inhibitor 5, PLAP act 1.2, Ecoli WT expand 1, PostGolgi ctrl 39*, PostGolgi yeast 5 and Ecoli tolC -33.
COc1cccc(NC(=S)NNC(=O)c2c([N+](=O)[O-])c(C)nn2C)c1 was read as PLAP act 2.1*, Ecoli WT expand 2, PostGolgi ctrl 8 and PostGolgi yeast -2.
Screening Cc1ccc(C(=O)c2cc3ccccc3o2)cc1 returned PLAP act 0.9, Ecoli WT expand 5, PostGolgi ctrl 3 and PostGolgi yeast 0.
CCc1ccc2c(COC(=O)c3n[nH]c4ccccc34)cc(=O)oc2c1 was read as HePTP inhibitor 9, PLAP act 1.6, Ecoli WT expand -2, PostGolgi ctrl 37*, PostGolgi yeast -4 and Ecoli tolC 21.
For CCOC(=O)c1cnn(-c2ccccc2)c1-n1cccc1C(=O)C(=O)Nc1ccc(F)cc1 the results were PLAP act 1, Ecoli WT expand -6, PostGolgi ctrl 18 and PostGolgi yeast -10.
For O=S(=O)(c1ccc2nc(COc3ccccc3)[nH]c2c1)N1CCOCC1 the results were HePTP inhibitor 5, PLAP act 2*, Ecoli WT expand 4, PostGolgi ctrl 10, PostGolgi yeast 1 and Ecoli tolC 9.
For O=S(=O)(c1ccc(Cl)c(Cl)c1)N1CCN(c2ccccc2)CC1 the results were HePTP inhibitor -9.
For O=C(CSc1ncn(-c2ccccc2)n1)Nc1nc2ccccc2s1 the results were HePTP inhibitor 7, PLAP act 1, Ecoli WT expand -2, PostGolgi ctrl 25, PostGolgi yeast 3 and Ecoli tolC 33.
`Cc1ccc(C2CC(C(F)(F)F)n3nc(C(=O)NCc4ccco4)cc3N2)cc1` (stereo not given) gave HePTP inhibitor 13, PLAP act 1.3, Ecoli WT expand 1, PostGolgi ctrl 32*, PostGolgi yeast -2 and Ecoli tolC 6.
Screening COc1ccccc1-n1c(SCC(=O)NC(C)(C)C)nc(O)cc1=O returned HePTP inhibitor 8, PLAP act 1.6, Ecoli WT expand -1, PostGolgi ctrl 5, PostGolgi yeast 2 and Ecoli tolC -7.
Screening CCOc1cc(C2C(C(=O)OCCOC)=C(C)NC3=C2C(=O)CC(C)(C)C3)ccc1OC(C)=O (stereo not given) returned HePTP inhibitor -1.
Cc1sc2nc(C3CC3)nc(SCC(=O)N3CC(=O)Nc4ccccc43)c2c1C was read as PLAP act 1, Ecoli WT expand -7, PostGolgi ctrl 17 and PostGolgi yeast 5.
`O=C1NC(=S)NC(=O)C1=Cc1cc(Br)c(Sc2ccc(Cl)cc2)o1` gave HePTP inhibitor 76*.
For CC(=O)NC1=NN(C(C)=O)C(c2cccc(Cl)c2)S1 (stereo not given) the results were HePTP inhibitor 6.
Cc1onc(-c2ccccc2)c1C(=O)Nc1nc(-c2ccccc2)cs1 was read as PLAP act 1.6, Ecoli WT expand 0, PostGolgi ctrl 34* and PostGolgi yeast -5.
Screening O=C(CN(c1ccc(F)cc1)S(=O)(=O)c1ccccc1)Nc1ccc(Cl)cc1 returned HePTP inhibitor 2.
Screening O=C(/C=C/c1ccco1)Nc1ccccc1C(=O)O returned HePTP inhibitor 96*.
Screening O=C(CNS(=O)(=O)c1ccc(Br)s1)NCC1COc2ccccc2O1 (stereo not given) returned HePTP inhibitor 6, PLAP act 1.1, Ecoli WT expand 4, PostGolgi ctrl 95*, PostGolgi yeast 68* and Ecoli tolC -10.
`Cc1ccc(-c2nc3ccccc3[nH]2)cc1NC(=O)c1ccc2c(c1)OCO2` gave PLAP act 1, Ecoli WT expand -11, PostGolgi ctrl 15 and PostGolgi yeast 1.
Screening Nc1c(S(=O)(=O)c2ccccc2)c2nc3ccccc3nc2n1/N=C/c1ccco1 returned HePTP inhibitor 6, PLAP act 0.9, Ecoli WT expand -12, PostGolgi ctrl 24, PostGolgi yeast 7 and Ecoli tolC 29.
`Cc1ccc(C(=C2C3C=CC2C2C(=O)NC(=O)C32)c2ccc(C)cc2)cc1` (stereo not given) gave PLAP act 1, Ecoli WT expand 6, PostGolgi ctrl 55* and PostGolgi yeast -1.
COc1ccc2c(c1OC)C(=O)N(c1ccc(C(C)=O)cc1)C2=O was read as HePTP inhibitor -1.
